Experimental data published in ChEMBL document CHEMBL3046303, “Nematotoxic phenolic compounds from Melia azedarach against Meloidogyne incognita” (J Agric Food Chem, 2012).
Converted amounts (≈) assume the structure as drawn. The source made the active and inactive calls. No cut-off for these calls is given here.

Tested on: Meloidogyne incognita
Assay: Nematotoxic activity against freshly hatched Meloidogyne incognita J2 (root-knot nematode) isolated from tomato roots assessed as induction of nematode paralysis measured 24 hr after immersion in compound test solutions
Type: functional, organism-based
Procedure, shortened: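 Freshly hatched (24 h) J2 extracted from tomato roots; 25 J2 per well in 96-well plates, kept in the dark at 28 °C. Motile or paralyzed J2 were scored under an inverted microscope at 40×. Paralysis was corrected for the water control (Schneider-Orelli). EC50 was fitted by log-logistic regression on the mean of five replicates; experiments were run twice.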

| Structure (SMILES) | EC50 [µg/mL] |
| --- | --- |
| Oc1cc(O)c2c(c1)O[C@@H](c1ccc(O)c(O)c1)[C@@H](O)C2 [(+)-EPICATECHIN] | > 1000 |
| O=C(O)c1ccccc1 [BENZOIC ACID] | 501 (≈ 4.1 mM) |
| O=C(O)c1ccc2ccccc2c1 [BETA-NAPHTOIC ACID] | > 1000 |
| O=C(O)/C=C/c1ccc(O)c(O)c1 [CAFFEIC ACID] | > 1000 |
| Oc1cc(O)c2c(c1)OC(c1ccc(O)c(O)c1)C(O)C2 (stereo not given) [CATECHIN] | > 1000 |
| O=C(/C=C/c1ccc(O)c(O)c1)O[C@@H]1C[C@](O)(C(=O)O)C[C@@H](O)[C@H]1O [CHLOROGENIC ACID] | > 1000 |
| O=C(O)/C=C/c1ccc(O)cc1 [COUMARIC ACID] | 840 (≈ 5.12 mM) |
| COc1cc(/C=C/C(=O)O)ccc1O [FERULATE] | > 1000 |
| O=C(O)c1cc(O)c(O)c(O)c1 [GALLIC ACID] | > 1000 |
| O=C(O)CC(O)C(=O)O (stereo not given) [MALIC ACID] | > 1000 |
| O=C(O)c1cccnc1 [NIACIN] | 1730 (≈ 14.1 mM) |
| O=C(O)c1ccc(O)cc1 [PARABEN] | 871 (≈ 6.31 mM) |
| O=C(O)c1ccc(O)c(O)c1 [PROTOCATECHUIC ACID] | > 1000 |
| C[C@@H]1O[C@@H](OC[C@H]2O[C@@H](Oc3c(-c4ccc(O)c(O)c4)oc4cc(O)cc(O)c4c3=O)[C@H](O)[C@@H](O)[C@@H]2O)[C@H](O)[C@H](O)[C@H]1O [RUTIN] | > 1000 |
| O=C(O)c1ccccc1O [SALICYLIC ACID] | 379 (≈ 2.74 mM) |
| COc1cc(C(=O)O)ccc1O [VANILLIC ACID] | > 1000 |

Tested on: Meloidogyne incognita
Assay: Nematotoxic activity against Meloidogyne incognita (root-knot nematode)
Type: functional, organism-based
Procedure, shortened: (§1)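 Freshly hatched J2 (24 h old), extracted from tomato roots, were exposed to test solutions at 25 J2 per well. Plates were kept in the dark at 28 °C with water and solvent-carrier controls. Nematodes were scored under an inverted microscope (40×) as motile or paralyzed. Paralysis was corrected for the water control by the Schneider-Orelli formula. EC50 came from log-logistic regression. Experiments were run twice.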

| Structure (SMILES) | EC50 [µg/mL] | LC50 [µg/mL] |
| --- | --- | --- |
| Cc1ccc(C=O)o1 [5-METHYLFURFURAL] | 45.7 (≈ 0.415 mM) |  |
| O=Cc1ccc(CO)o1 [AES-103] | 8.5 (≈ 0.0674 mM) |  |
| O=Cc1ccco1 [FURFURAL] | 41.1 (≈ 0.428 mM) |  |
| CCCCCC(=O)O [HEXANOATE] | 38.3 (≈ 0.33 mM) |  |
| CCCCCCCCCCCCCCCC(=O)O [PALMITIC ACID] | 38.3 (≈ 0.149 mM) |  |
| O=C(O)c1ccccc1O [SALICYLIC ACID] |  | 46 (≈ 0.333 mM) |

Tested on: Meloidogyne incognita
Assay: Nematotoxic activity against freshly hatched Meloidogyne incognita J2 (root-knot nematode) isolated from tomato roots assessed as induction of microscopic damages in nematode body measured 24 hr after immersion in compound test solutions
Type: functional, organism-based

| Structure (SMILES) | Activity |
| --- | --- |
| O=Cc1ccco1 [FURFURAL] | Active |

Tested on: Meloidogyne incognita
Assay: Nematotoxic activity against freshly hatched Meloidogyne incognita J2 (root-knot nematode) isolated from tomato roots assessed as induction of nematode paralysis at 1000 ug/mL measured 24 hr after immersion in compound test solutions
Type: functional, organism-based
Procedure, shortened: as §1

| Structure (SMILES) | Activity |
| --- | --- |
| O=C(O)/C=C/c1ccc(O)c(O)c1 [CAFFEIC ACID] | inactive |
| O=C(O)c1ccccc1O [SALICYLIC ACID] | Active |
